Source: PubChem (Broad Institute)
The list is not random: actives were taken first. Their share in the collection is about 3%.
CaV13 ICDI inh = Primary screen for inhibitors of IQ motif and Ca2+-dependent inactivation inhibitor domain binding in CACNA1D, Förster resonance energy transfer in living cells, …; AID 743397; HEK cells, CFP/YFP FRET ICDI-IQ, plate reader, 10 min; percent FRET-ratio fall versus neutral wells; actives 0.098% (n = 340,000); inhibition, % at 12.3 µM;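 active = mean replicate inhibition of at least 30% and at least 1% of replicates passing that level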;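 also: 0% = median of the neutral control wells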
PfHsp90 set2 = inhibits growth of yeast expressing Plasmodium falciparum Hsp90. S. cerevisiae expressing PfHsp90, BacTiter-Glo ATP, 48 h; yeast lacking PDR1 and PDR3 efflux regulators. inhibition, % at 9.4 µM. actives 0.32% (n = 310,000). AID 504621;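 active = every replicate shows inhibition above about 80%, whatever the replicate mean, limit read from the data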;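 also: 0% = DMSO neutral controls and 100% = 20 µM radicicol positive controls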
N-glyco inh = blocks N-linked glycosylation in D54 reporter cells. actives 0.23% (n = 360,000). D54 ERlucT glycosylation luciferase reporter, 24 h; percent of 100 nM tunicamycin response. reporter increase, % at 12.5 µM;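 active = mean luciferase reporter signal, scaled so untreated is 0 and the glycosylation-blocking control 100, at or above a set limit in every replicate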;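 also: luciferase carries N-glycosylation sites so blocking glycosylation raises the light; 0% = median of neutral control wells and 100% = median of 100 nM tunicamycin wells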
HSF1 activator = increases HSF-1 driven luciferase reporter signal. NIH3T3-HGL HSF-1 luciferase reporter, MG132, 8 h; 100% = twice DMSO control signal. actives 1.7% (n = 300,000). activation, % at 9 µM. AID 504408;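 active = mean replicate activation of at least 50% with a set share of replicates each reaching 50%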;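 also: 0% = median of the neutral control wells and 100% = twice that signal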
PvdQ inh = P. aeruginosa PvdQ acylase inhibition; actives 0.063% (n = 340,000); AID 488965; purified PvdQ acylase, fluorescence plate reader; inhibition, % at 10 µM; in the data active = inhibition above about 30%, passing the limit was not always enough;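 also: 0% = vehicle neutral wells and 100% = reference inhibitor wells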
T cruzi repl = T. cruzi replication inhibition. T. cruzi beta-gal in NIH3T3, luminescence, 90 h. inhibition, % (test concentration not listed). actives 1.4% (n = 300,000);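 active = mean inhibition across valid replicates above about 55%, limit read from the data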;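 also: signal also drops with host cell toxicity which is not excluded here; 0% = plate median of DMSO wells and 100% = zero luminescence signal; higher percent means less beta-gal luminescence so fewer parasites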
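compound dosing = single 50 nL compound addition per well in DMSO | material = NIH/3T3 host cells with β-galactosidase reporter T. cruzi | input = 5,000 host fibroblasts per well | timing = ≥90 h infection period, 3 h prior cell attachment | read-out basis = percent inhibition of parasite-derived β-gal signal | detection = GalScreen β-gal luminescence, detergent lysis, 60 min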
* hit, by the source's call.

Results for COC(=O)c1cc(OC)c(OC)cc1NC(=S)N1CCCC1 ?
CaV13 ICDI inh: -2; N-glyco inh: -1; HSF1 activator: 62*; PvdQ inh: 5; T cruzi repl: 52

What do the screens show for `CCN(CC(=O)c1c(N)n(C)c(=O)n(C)c1=O)c1cccc2ccccc12`?
CaV13 ICDI inh: -3; PfHsp90 set2: -1; N-glyco inh: 8; HSF1 activator: 85*; PvdQ inh: -7; T cruzi repl: 1

How did CC(C)(C)c1cc(CCC(=O)NNC(=S)NC(=O)c2ccccc2)cc(C(C)(C)C)c1O do in these assays?
PfHsp90 set2: -1; N-glyco inh: 0; HSF1 activator: 20; PvdQ inh: -7; T cruzi repl: 59*

How did CC1CCN(C(=O)CCCOc2cc(=O)n(C)c3ccccc23)CC1 do in these assays?
CaV13 ICDI inh: -5; N-glyco inh: 14; HSF1 activator: 75*; PvdQ inh: -11; T cruzi repl: 9

What do the screens show for `COC(=O)c1cc2c(c3c4ccccc4n(S(=O)(=O)c4ccccc4)c13)C(=O)N(Cc1ccc(C(F)(F)F)cc1)C2`?
CaV13 ICDI inh: -9

Results for COc1ccc(CC(=O)Nc2ncc([N+](=O)[O-])s2)cc1OC ?
CaV13 ICDI inh: -2; N-glyco inh: 3; HSF1 activator: -1; PvdQ inh: -3; T cruzi repl: 63*

What do the screens show for `COc1ccc(C(=O)NCc2nnc(SCC(=O)N3CCc4ccccc43)n2CCc2ccccc2)cc1`?
CaV13 ICDI inh: -20; PfHsp90 set2: 3; N-glyco inh: -2; HSF1 activator: 80*; PvdQ inh: -9; T cruzi repl: 26

What do the screens show for `COc1ccc(Cl)cc1NC(=O)CN(C)CC(=O)Nc1cc(OC)c(OC)c(OC)c1`?
CaV13 ICDI inh: -19; PfHsp90 set2: -8; N-glyco inh: 33*; HSF1 activator: 15; PvdQ inh: -16; T cruzi repl: 9

How did COC(=O)C1=C(C)N(Cc2ccc(C(F)(F)F)cc2)C(=NCc2ccc(C(F)(F)F)cc2)NC1c1ccccc1 (stereo not given) do in these assays?
CaV13 ICDI inh: -7

What do the screens show for `CC1(C)CC(=O)c2sc(NC(=O)c3ccccc3)nc2C1`?
HSF1 activator: 54*; T cruzi repl: -11

How did Cc1ccc(-n2ncc3c(SCC(N)=O)ncnc32)cc1C do in these assays?
CaV13 ICDI inh: -21; PfHsp90 set2: -21; N-glyco inh: -1; HSF1 activator: 67*; PvdQ inh: -1; T cruzi repl: 5

How did Fc1ccc(Nc2nc(NCc3ccco3)c3ccccc3n2)cc1 do in these assays?
CaV13 ICDI inh: -5; PfHsp90 set2: 19; N-glyco inh: -11; HSF1 activator: 12; PvdQ inh: -3; T cruzi repl: 57*

What do the screens show for `CC(C)(C)c1ccc(-n2ncc3c2CCCC3NC(=O)c2ccco2)cc1` (stereo not given)?
CaV13 ICDI inh: -6; N-glyco inh: -4

How did CCOC(=O)C1(CCOc2ccccc2)CCN(Cc2ccccc2O)CC1 do in these assays?
CaV13 ICDI inh: -11; PfHsp90 set2: -1; N-glyco inh: -3; HSF1 activator: 8; PvdQ inh: -9; T cruzi repl: 29

Results for C[C@@H]1ON(C)[C@H]2C[C@H]3c4[nH]c5c(-c6ccccc6)cccc5c4CCN3C[C@@H]12 ?
CaV13 ICDI inh: -6

What do the screens show for `Nc1nc2n(n1)C(c1cccs1)CC(c1ccc(Br)cc1)N2` (stereo not given)?
CaV13 ICDI inh: -5; PfHsp90 set2: -11; N-glyco inh: 4; HSF1 activator: 6; PvdQ inh: -10; T cruzi repl: 74*

What do the screens show for `CCN(CC)S(=O)(=O)c1ccc(NN=C2CCN(C(C)C)CC2)c([N+](=O)[O-])c1`?
CaV13 ICDI inh: -5; PfHsp90 set2: -28; N-glyco inh: 4; HSF1 activator: 21; PvdQ inh: -1; T cruzi repl: 27

What do the screens show for `Cc1c(C(=O)Nc2ccc(Cl)cc2)c2ccccn2c1C(=O)c1ccc(F)cc1`?
CaV13 ICDI inh: -5; N-glyco inh: -6; HSF1 activator: 12; PvdQ inh: -7; T cruzi repl: 4

How did COCCNC(=O)C1(C)CCN(C(=O)c2cccnc2Oc2ccccc2)C1 (stereo not given) do in these assays?
CaV13 ICDI inh: -9; N-glyco inh: 1

What do the screens show for `Cc1cc(C)c2cc(C(=O)N(C)C3CCN(C)CC3)[nH]c2c1`?
CaV13 ICDI inh: 7; PfHsp90 set2: 12; N-glyco inh: -2; HSF1 activator: 55*; PvdQ inh: -14; T cruzi repl: 34

Results for CCOC(=O)c1c(NC(C)=O)sc2c1CCN(Cc1ccccc1)C2 ?
CaV13 ICDI inh: -4; PfHsp90 set2: -14; N-glyco inh: -2; HSF1 activator: -9; PvdQ inh: -14; T cruzi repl: 21

Results for C#CC(C)OCC1CNC(=S)O1 (stereo not given) ?
CaV13 ICDI inh: -5; N-glyco inh: 0

Results for Cc1ccc(CNC(=O)CSc2c3c(nc4ccc(Cl)cc24)CCCC3)o1 ?
CaV13 ICDI inh: -4; PfHsp90 set2: 12; N-glyco inh: 7; HSF1 activator: 120*; PvdQ inh: -12; T cruzi repl: 19

Results for CC(C)(C)C(=O)N/C(N)=N/c1nc2ccccc2o1 ?
CaV13 ICDI inh: -4; PfHsp90 set2: -11; N-glyco inh: -9; HSF1 activator: 52*; PvdQ inh: 13; T cruzi repl: -7

Results for COC(=O)C1(NC(=O)CNC(=O)OCc2ccccc2)CCCC1 ?
CaV13 ICDI inh: -6; PfHsp90 set2: 2; N-glyco inh: 0; PvdQ inh: 4

Results for O=C(Nc1nnc(SCc2ccc(F)cc2)s1)c1cccnc1Cl ?
CaV13 ICDI inh: 2; PfHsp90 set2: -20; N-glyco inh: 4; HSF1 activator: -14; PvdQ inh: -1; T cruzi repl: 5

What do the screens show for `OC(c1ccc(F)cc1)c1nc(-c2ccc(Cl)cc2)cs1` (stereo not given)?
CaV13 ICDI inh: -11; N-glyco inh: 2

Results for CCN(CCNC(=O)C1CCCN(Cc2nc(-c3ccc(OC)cc3)oc2C)C1)c1ccccc1 (stereo not given) ?
CaV13 ICDI inh: -6; PfHsp90 set2: 30; N-glyco inh: -1; HSF1 activator: 15; PvdQ inh: -4; T cruzi repl: 62*

Results for COc1ccccc1N1CCN(Cc2c[nH]c3ccccc23)CC1 ?
CaV13 ICDI inh: -4; PfHsp90 set2: -16; N-glyco inh: -4; HSF1 activator: 4; PvdQ inh: -13; T cruzi repl: 58*

Results for O=C1c2ccccc2NC(c2ccc(-c3cccs3)o2)N1O (stereo not given) ?
CaV13 ICDI inh: -6; N-glyco inh: -8; PvdQ inh: -19
